Measurements: ChEMBL document CHEMBL5365428, “Alkyne as a Latent Warhead to Covalently Target SARS-CoV-2 Main Protease” (J Med Chem, 2023)
Activity calls are given as the source filed them. The rule behind the calls is not given here. Residues, ends and D or L forms follow the SMILES beside them. *: point of attachment. Cbz = O=C(OCc1ccccc1)*

Tests used:
[1] = molecular target: Replicase polyprotein 1ab (Severe acute respiratory syndrome coronavirus 2) (UniProt P0DTD1); assay: Binding affinity to recombinant hexa-His tagged SARS-COV2 main protease expressed in Escherichia coli at 300 nM by in-gel fluorescence analysis
Outline: (§1)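 E. coli-expressed Mpro was incubated with Alk-4d or Alk-4i at 30 °C for 1 h. Click chemistry followed at room temperature for 1 h in the dark, with final 25 μM TAMRA-azide, 1 mM TCEP, 100 μM THPTA and 1 mM CuSO4. Samples were boiled, run on 4–20% SDS-PAGE, scanned at ex 532/em 600 nm, and silver-stained to check loading.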

[2] = molecular target: Replicase polyprotein 1ab (Severe acute respiratory syndrome coronavirus 2) (UniProt P0DTD1); assay: Binding affinity to SARS-COV2 main protease at 30 uM preincubated with nirmatrelvir followed by compound addition measured over 6 hrs
Outline: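 Pulse-chase competition: recombinant Mpro was pretreated with 1.5 μM nirmatrelvir at 30 °C, then given 30 μM Alk-4i probe for various times. Click conjugation to TAMRA-azide was followed by SDS-PAGE and in-gel fluorescence (ex 532, em 600 nm). The nirmatrelvir dissociation half-life was derived from the labeling curve.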

HEK293T = assay: Binding affinity to proteome in HEK293T cells at 10 uM after 5 hrs; format: cell-based; conditions: Homo sapiens
Outline: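 Parental HEK293T cells were treated with clickable probe at various concentrations for 5 h. Cells were harvested and lysed in NP40 buffer, and protein was normalised to 1 mg/mL. Lysates were click-conjugated to TAMRA azide, resolved by SDS-PAGE and imaged for in-gel fluorescence.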

SARS-CoV-2 [3] = assay: Antiviral activity against SARS-CoV-2 infected in HeLa cells expressing ACE2 pre-infected for 1 hr followed by compound addition and measured after 24 hrs; format: functional, organism-based; conditions: Severe acute respiratory syndrome coronavirus 2
HeLa = assay: Cytotoxicity against human HeLa cells expressing ACE2 upto 10 uM after 20 hrs by Cell Titer-Glo luminescent cell viability assay; format: toxicity, cell-based
[4] = molecular target: Replicase polyprotein 1ab (Severe acute respiratory syndrome coronavirus 2) (UniProt P0DTD1); assay: Binding affinity to recombinant hexa-His tagged SARS-COV2 main protease expressed in Escherichia coli incubated for 1 hr by SDS-PAGE gel electrophoresis method; outline: as §1
[5] = molecular target: Replicase polyprotein 1ab (Severe acute respiratory syndrome coronavirus 2) (UniProt P0DTD1); assay: Binding affinity to recombinant hexa-His tagged SARS-COV2 main protease expressed in Escherichia coli pretreated with (1R,2S,5S)-3-((S)-3,3-dimethyl-2-(2,2,2-trifluoroacetamido)butanoyl)-6,6-dimethyl-N-((S)-1-((S)-2-oxopyrrolidin-3-yl)but-3-yn-2-yl)-3-azabicyclo[3.1.0]hexane-2-carboxamide followed by compound addition by SDS-PAGE gel electrophoresis method
[6] = molecular target: Replicase polyprotein 1ab (Severe acute respiratory syndrome coronavirus 2) (UniProt P0DTD1); assay: Binding affinity to recombinant hexa-His tagged SARS-COV2 main protease expressed in Escherichia coli pretreated with nirmatrelvir followed by compound addition by SDS-PAGE gel electrophoresis method
[7] = molecular target: Replicase polyprotein 1ab (Severe acute respiratory syndrome coronavirus 2) (UniProt P0DTD1); assay: Binding affinity to recombinant hexa-His tagged SARS-COV2 main protease expressed in HEK293T cells by in-gel fluorescence analysis; format: cell-based
Outline: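 HEK293T cells were transiently transfected with an Mpro plasmid. At 24 h post-transfection, they were treated with probe (from a 1000× DMSO stock) in fresh DMEM/10% FBS. Cells were washed, lysed in NP40 buffer and normalised to 1 mg/mL protein. Lysates were click-conjugated to TAMRA-azide, then analysed by SDS-PAGE and fluorescence imaging.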

[8] = molecular target: Replicase polyprotein 1ab (Severe acute respiratory syndrome coronavirus 2) (UniProt P0DTD1); assay: Binding affinity to recombinant hexa-His tagged SARS-COV2 main protease expressed in Escherichia coli at 10 uM pretreated with (1R,2S,5S)-3-((S)-3,3-dimethyl-2-(2,2,2-trifluoroacetamido)butanoyl)-6,6-dimethyl-N-((S)-5,5,5-trifluoro-1-((S)-2- oxopyrrolidin-3-yl)pent-3-yn-2-yl)-3-azabicyclo[3.1.0]hexane-2-carboxamide
Outline: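 Competition labeling: recombinant Mpro (1 μg) was […] competitor and clickable probe at the indicated concentrations, at 30 °C for 1 h. TAMRA-azide click reaction, SDS-PAGE and in-gel fluorescence imaging (ex 532/em 600 nm) followed.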

[9] = molecular target: Replicase polyprotein 1ab (Severe acute respiratory syndrome coronavirus 2) (UniProt P0DTD1); assay: Inhibition of recombinant hexa-His tagged SARS-COV2 main protease expressed in Escherichia coli upto 30 uM using Dabcyl-KTSAVLQISGFRKM-E(Edans)-NH2 as substrate preincubated for 15 mins followed by substrate addition and measured after 1 hr by FRET assay; conditions: time 75.0 min
Outline: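 Fluorescence (ex 340/em 475 nm) was read every 38 s for 1 h. IC50 came from initial velocities, in duplicate.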

[10] = molecular target: Cathepsin B (Homo sapiens) (UniProt P07858); assay: Inhibition of human cathepsin B upto 40 uM preincubated for 20 mins
Outline: (§2)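 Z-FR-AMC was added at 10 μM. Fluorescence (ex 355/em 460 nm) was read at room temperature every 5 min for 2 h, and initial velocities came from the linear portion.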

[11] = molecular target: T1, Cathepsin K (Homo sapiens) (UniProt P43235); assay: Inhibition of human cathepsin K upto 40 uM preincubated for 20 mins
T1 sequence (whole entry): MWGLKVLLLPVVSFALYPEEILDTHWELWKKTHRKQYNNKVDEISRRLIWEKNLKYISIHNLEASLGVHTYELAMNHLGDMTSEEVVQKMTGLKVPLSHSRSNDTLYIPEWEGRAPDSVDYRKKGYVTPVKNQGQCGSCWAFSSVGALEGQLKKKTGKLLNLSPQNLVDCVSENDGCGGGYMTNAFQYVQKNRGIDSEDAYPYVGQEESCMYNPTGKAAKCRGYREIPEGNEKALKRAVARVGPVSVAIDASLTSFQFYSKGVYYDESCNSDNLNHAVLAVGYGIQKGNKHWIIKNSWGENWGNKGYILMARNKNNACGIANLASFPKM
Outline: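 Recombinant cathepsin K (0.042 nM) was preincubated with compound for 20 min in 50 mM NaOAc pH 5.5, 5 mM EDTA, 0.005% Triton X-100, 5 mM DTT and 1% DMSO. Z-FR-AMC was added at 5 μM. Fluorescence (ex 355/em 460 nm) was read at room temperature every 5 min for 2 h, and initial velocities came from the linear portion.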

[12] = molecular target: Procathepsin L (Homo sapiens) (UniProt P07711); assay: Inhibition of human cathepsin L upto 40 uM preincubated for 20 mins; outline: as §2
Procathepsin L (Homo sapiens), sequence (P07711 114-333 limits assumed): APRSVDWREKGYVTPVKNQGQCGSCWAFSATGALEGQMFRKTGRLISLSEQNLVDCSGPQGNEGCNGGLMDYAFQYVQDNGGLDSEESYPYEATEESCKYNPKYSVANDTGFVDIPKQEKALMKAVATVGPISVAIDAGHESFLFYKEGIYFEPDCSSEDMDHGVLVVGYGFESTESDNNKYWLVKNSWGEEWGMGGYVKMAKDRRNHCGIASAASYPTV

SARS-CoV-2 [13] = assay: Antiviral activity against SARS-CoV-2 infected in HeLa cells expressing ACE2 at 3 uM pre-infected for 1 hr followed by compound addition and measured after 24 hrs by RT-qPCR analysis; format: functional, Severe acute respiratory syndrome coronavirus 2

With `C#CC[C@H](NC(=O)C(F)(F)F)C(=O)N1C[C@H]2[C@@H]([C@H]1C(=O)N[C@H](C#CC(F)(F)F)C[C@@H]1CCNC1=O)C2(C)C` the Activity [1] was “Active”, the Activity [2] was “Active” and the Activity (HEK293T) was “Active”.
With `CC(C)(C)[C@H](NC(=O)C(F)(F)F)C(=O)N1C[C@H]2[C@@H]([C@H]1C(=O)N[C@H](C#CC(F)(F)F)C[C@@H]1CCNC1=O)C2(C)C` the Activity (SARS-CoV-2 [3]) was “Dose-Dependent Effect” and the Activity (HeLa) was “Non-Toxic”.
In the case of `C#CC[C@H](NC(=O)C(F)(F)F)C(=O)N1C[C@H]2[C@@H]([C@H]1C(=O)N[C@H](C#C)C[C@@H]1CCNC1=O)C2(C)C`, the Activity [4] is reported as “Active”, the Activity [5] is reported as “inactive” and the Activity [6] is reported as “inactive”. For the same compound, the Activity [7] was “Dose-Dependent Effect” and the Activity [8] was “inactive”.
`CC(C)C[C@H](NC(=O)OCc1ccccc1)C(=O)N[C@H](C#N)CCC(N)=O` was tested, and the inhibition [9] was “inactive”.
For `CC(C)C[C@H](NC(=O)OCc1ccccc1)C(=O)N[C@H](C=O)CCC(N)=O` (Cbz-Leu-Gln-aldehyde), the inhibition [9] was “inactive”.
`C#C[C@H](C[C@@H]1CCNC1=O)NC(=O)[C@@H]1[C@@H]2[C@H](CN1C(=O)[C@@H](NC(=O)C(F)(F)F)C(C)(C)C)C2(C)C` was tested, and the inhibition [10] was “inactive”, the inhibition [11] was “inactive” and the inhibition [12] was “inactive”. For the same compound, the Activity (SARS-CoV-2 [3]) was “Dose-Dependent Effect” and the Activity (SARS-CoV-2 [13]) was 100%.
